# Data published in article PMC8963331 (Toxicological Sciences, 2022).
# Entries after “also recorded” stand apart in the source; their conditions may differ. Where two headings read alike, the source gives them in different places. Marks after values point to notes of the source that are not given here.
# Legend:
# [1] = Dog repeat-dose toxicity studies: plasma toxicokinetics; assay type: in vivo
# [2] = Rat 4-, 13-, 26-week repeat-dose general toxicity studies; assay type: in vivo; conditions: both, Sprague-Dawley (Crl:CD), rat, in vivo, oral
# Method in brief: (§1)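 Crl:CD Sprague Dawley rats, 7–8 weeks old at start, dosed daily by oral gavage (10 ml/kg) at 0 (vehicle), 30, 100 or 1000 mg/kg/day for 4, 13 or 26 weeks. n = 10/sex/group, plus 4-week dose-free recovery (n = 5/sex). Rats fasted overnight. Hematology, coagulation and clinical chemistry sampled at baseline, end of dosing and end of recovery. Sexes pooled; treated groups compared with vehicle; variance homogeneity by […] Levene test.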
# [3] = tested on: Crl:CD Sprague Dawley (SD) rats; test: as above; assay type: in vivo
# Method in brief: as §1
# [4] = Rat fertility and early embryonic development; assay type: in vivo; conditions: both, Sprague-Dawley (Crl:CD), rat, in vivo, oral
# [5] = tested on: Crl:CD Sprague Dawley (SD) rats; test: Rat fertility and early embryonic development; assay type: in vivo; conditions: for Fertility index / Mating index / Pregnancy rate / Females mated: rat FEED; for Females mated: 22 females paired
# [6] = Rabbit embryo–fetal development; assay type: in vivo; conditions: female, rabbit, in vivo, oral
# Method in brief: (§2)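 Time-mated female rabbits, 6–8 months old at dosing start, gavaged daily (10 ml/kg) with vehicle or 10, 30 or 60 mg/kg/day test compound over GDs 7–19; n = 22/group plus a toxicokinetic group. Cesarean-section endpoints: corpora lutea, implantation sites, preimplantation loss, resorptions. Fetuses weighed and examined externally, viscerally and, after evisceration and Alizarin Red S staining, skeletally. Fetal weights analysed by ANCOVA with Dunnett's test, litter size as covariate.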
# [7] = tested on: Time-mated female rabbits; test: Rabbit embryo–fetal development; assay type: in vivo; conditions: for Corpora lutea (mean ± SD) / Implantation sites (mean ± SD) / Preimplantation loss (mean ± SD) / Total resorptions (mean ± SD) / Females with live fetuses / Pregnant females: rabbit EFD; for Females with live fetuses / Pregnant females: 22 total females
# Method in brief: as §2
# [8] = Rabbit EFD study: maternal and fetal plasma toxicokinetics; assay type: in vivo
# [9] = tested on: JAK1, JAK2, JAK3, and TYK2; test: Human cellular JAK IC50; assay type: cell-based; conditions: corrected with human plasma protein binding of 85.4%
# [10] = Human plasma protein binding; assay type: in vitro ADME
# [11] = Exposure comparisons stated jointly for several nonclinical species; assay type: in vivo, rat, dog, rabbit
# [12] = tested on: JAK1, JAK2, JAK3, and TYK2; conditions: ref Sandborn et al., 2020; cited from earlier work
# [13] = mice; 10 mg/kg oral; ref Sandborn et al., 2020; cited from earlier work
# [14] = tested on: humans; conditions: QD, ref Sandborn et al., 2020, cited from earlier work
# [15] = rat, 4 weeks, 1000 mg/kg/day, reversible
# [16] = rat, 13 weeks, 1000 mg/kg/day, reversible
# [17] = rat, 26 weeks, 1000 mg/kg/day, reversible
# [18] = maternal rabbit, GD 19, 30 and 60 mg/kg/day
structure (smiles),measurement,setting,value
"Cc1cc(Nc2cc3ncccc3c(N[C@@H]3C[C@H]4CC[C@@H](C3)N4CCC#N)n2)n[nH]1 [izencitinib, Izencitinib]",nonclinical:clinical systemic AUC margin at the NOAEL,"[1]; dog 39-week study, 30 mg/kg/day, vs human 300 mg QD",8 fold
same,Mean Cave,"[1]; dog female, 10 mg/kg/day oral, 4 weeks, last day of dosing",1.90 ng/mL
same,Mean Cave,"[1]; dog female, 10 mg/kg/day oral, 13 weeks, last day of dosing",1.53 ng/mL
same,Mean Cave,"[1]; dog female, 10 mg/kg/day oral, 39 weeks, last day of dosing",3.11 ng/mL
same,Mean Cave,"[1]; dog female, 30 mg/kg/day oral, 4 weeks, last day of dosing",14.8 ng/mL
same,Mean Cave,"[1]; dog female, 30 mg/kg/day oral, 13 weeks, last day of dosing",10.8 ng/mL
same,Mean Cave,"[1]; dog female, 30 mg/kg/day oral, 39 weeks, last day of dosing",20.5 ng/mL
same,Mean Cave,"[1]; dog female, 100 mg/kg/day oral, 13 weeks, last day of dosing",96.7 ng/mL
same,Mean Cave,"[1]; dog female, 100 mg/kg/day oral, 39-week study, week 28 (day 197)",131 ng/mL
same,Mean Cave,"[1]; dog male, 10 mg/kg/day oral, 4 weeks, last day of dosing",2.30 ng/mL
same,Mean Cave,"[1]; dog male, 10 mg/kg/day oral, 13 weeks, last day of dosing",1.61 ng/mL
same,Mean Cave,"[1]; dog male, 10 mg/kg/day oral, 39 weeks, last day of dosing",2.08 ng/mL
same,Mean Cave,"[1]; dog male, 30 mg/kg/day oral, 4 weeks, last day of dosing",19.1 ng/mL
same,Mean Cave,"[1]; dog male, 30 mg/kg/day oral, 13 weeks, last day of dosing",12.5 ng/mL
same,Mean Cave,"[1]; dog male, 30 mg/kg/day oral, 39 weeks, last day of dosing",15.9 ng/mL
same,Mean Cave,"[1]; dog male, 100 mg/kg/day oral, 13 weeks, last day of dosing",190 ng/mL
same,Mean Cave,"[1]; dog male, 100 mg/kg/day oral, 39-week study, week 28 (day 197)",69.6 ng/mL
same,plasma Cave:protein-corrected JAK IC50 ratio,"[1]; dog, 10 mg/kg/day",< 1 ×
same,plasma Cave:uncorrected JAK IC50 ratio,"[1]; dog, 10 mg/kg/day",< 1 ×
same,plasma Cave:protein-corrected JAK IC50 ratio,"[1]; dog, 30 mg/kg/day",< 1 ×
same,plasma Cave:uncorrected JAK IC50 ratio,"[1]; dog, 30 mg/kg/day",1 ×
same,time within the therapeutic range,"[1]; dog, 30 mg/kg/day",6 to 9 h
same,plasma Cave:protein-corrected JAK IC50 ratio,"[1]; dog, 100 mg/kg/day",1–2 ×
same,plasma Cave:uncorrected JAK IC50 ratio,"[1]; dog, 100 mg/kg/day",7–11 ×
same,time at supratherapeutic plasma concentrations,"[1]; dog, 100 mg/kg/day, all studies",up to 24 h
same,plasma Cave:uncorrected JAK IC50 ratio,"[1]; dog, ≥100 mg/kg/day",≥ 7 ×
same,NOAEL at 26 weeks,[2],1000 mg/kg/day
same,organ weights and microscopic findings in male reproductive tissues,"[3]; rat repeat-dose studies, up to highest tested doses",no microscopic findings
same,effects on lipid levels,"[3]; rat repeat-dose toxicity studies, any dose",no effects
same,"spleen weight, change","[3]; rat, 100 mg/kg/day",0.87 ×
same,"spleen weight, change","[3]; rat, 1000 mg/kg/day",0.78–0.86 ×
same,no observed adverse effect level,"[3]; rat, 4 weeks",1000^c mg/kg/day
same,"platelet counts, change","[3]; rat, 4 weeks, 100 mg/kg/day, reversible",1.1 ×
same,"lymphocyte counts, change",[3]; [15],0.64 ×
same,"platelet counts, change",[3]; [15],1.2 ×
same,"white blood cell counts, change",[3]; [15],0.66 ×
same,changes in red blood cell parameters,"[3]; rat, 4 weeks, any dose",No changes
same,no observed adverse effect level,"[3]; rat, 13 weeks",1000^c mg/kg/day
same,"lymphocyte counts, change","[3]; rat, 13 weeks, 100 mg/kg/day, reversible",0.78 ×
same,"hemoglobin levels, change","[3]; rat, 13 weeks, 1000 mg/kg/day, end of dosing",0.97 ×
same,"hemoglobin levels, change","[3]; rat, 13 weeks, 1000 mg/kg/day, end of recovery period",0.95 ×
same,"lymphocyte counts, change",[3]; [16],0.64 ×
same,"platelet counts, change",[3]; [16],1.2 ×
same,"red blood cell counts, change",[3]; [16],0.96 ×
same,"white blood cell counts, change",[3]; [16],0.74 ×
same,"platelet counts, change","[3]; rat, 26 weeks, 1000 mg/kg/day",1.1 ×
same,"white blood cell counts, change","[3]; rat, 26 weeks, 1000 mg/kg/day",0.68 ×
same,"incidence of minimally decreased lymphoid cellularity, females",[3]; [17],1 of 10
same,"incidence of minimally decreased lymphoid cellularity, males",[3]; [17],4 of 10
same,"hemoglobin levels, change","[3]; rat, 26 weeks, all dose levels",0.95 ×
same,"effects on food consumption, ophthalmic evaluations, clinical chemistry, urinalysis","[3]; rat, all repeat-dose studies",no effects
same,changes in reticulocyte levels,"[3]; rat, any dose, 3 studies",No changes
same,effects on neutrophils,"[3]; rat, any dose, 3 studies",No izencitinib-related effects
same,changes in coagulation parameters,"[3]; rat, any dose, all 3 studies",no changes
same,"other changes in organ weights or microscopic effects, including GI tissues","[3]; rat, up to 1000 mg/kg/day, all studies",No other changes
same,tolerability,"[3]; rat, up to highest tested dose 1000 mg/kg/day, 4-, 13-, 26-week studies",well-tolerated
same,NOAEL,[4],1000 mg/kg/day
same,Fertility index,[5]; 30 mg/kg/day oral,90.9%
same,Mating index,[5]; 30 mg/kg/day oral,100.0%
same,Pregnancy rate,[5]; 30 mg/kg/day oral,90.9%
same,Females mated,[5]; 30 mg/kg/day oral,22 n
same,Females mated,[5]; 100 mg/kg/day oral,21 n
same,Fertility index,[5]; 1000 mg/kg/day oral,95.2%
same,Mating index,[5]; 1000 mg/kg/day oral,95.5%
same,Pregnancy rate,[5]; 1000 mg/kg/day oral,90.9%
same,Females mated,[5]; 1000 mg/kg/day oral,21 n
same,effect on male or female fertility,"[5]; rat, up to 1000 mg/kg/day",did not affect; also recorded: No effects
same,NOAEL,[6],60 mg/kg/day
same,effects on fetal parameters,[7]; rabbit,no effects
same,Corpora lutea (mean ± SD),[7]; 10 mg/kg/day oral GDs 7–19,10 ± 1.7
same,Implantation sites (mean ± SD),[7]; 10 mg/kg/day oral GDs 7–19,10 ± 1.6
same,Preimplantation loss (mean ± SD),[7]; 10 mg/kg/day oral GDs 7–19,1.0 ± 0.8
same,Total resorptions (mean ± SD),[7]; 10 mg/kg/day oral GDs 7–19,0 ± 0.4
same,Females with live fetuses,[7]; 10 mg/kg/day oral GDs 7–19,20
same,Pregnant females,[7]; 10 mg/kg/day oral GDs 7–19,22
same,Corpora lutea (mean ± SD),[7]; 30 mg/kg/day oral GDs 7–19,11 ± 2.0
same,Implantation sites (mean ± SD),[7]; 30 mg/kg/day oral GDs 7–19,10 ± 1.9
same,Preimplantation loss (mean ± SD),[7]; 30 mg/kg/day oral GDs 7–19,1.0 ± 0.9
same,Total resorptions (mean ± SD),[7]; 30 mg/kg/day oral GDs 7–19,0 ± 0.4
same,Females with live fetuses,[7]; 30 mg/kg/day oral GDs 7–19,21
same,Pregnant females,[7]; 30 mg/kg/day oral GDs 7–19,21
same,Corpora lutea (mean ± SD),[7]; 60 mg/kg/day oral GDs 7–19,11 ± 2.3
same,Implantation sites (mean ± SD),[7]; 60 mg/kg/day oral GDs 7–19,10 ± 2.8
same,Preimplantation loss (mean ± SD),[7]; 60 mg/kg/day oral GDs 7–19,1.0 ± 1.5
same,Total resorptions (mean ± SD),[7]; 60 mg/kg/day oral GDs 7–19,1 ± 1.6
same,Females with live fetuses,[7]; 60 mg/kg/day oral GDs 7–19,21
same,Pregnant females,[7]; 60 mg/kg/day oral GDs 7–19,22
same,effects on cesarean section parameters,"[7]; rabbit, any dose",no adverse effects
same,tolerability,"[7]; rabbit, up to 60 mg/kg/day",well tolerated
same,plasma Cave:protein-corrected JAK IC50 ratio,"[8]; maternal rabbit, 10 mg/kg/day",< 1 ×
same,plasma Cave:uncorrected JAK IC50 ratio,"[8]; maternal rabbit, 10 mg/kg/day",< 1 ×
same,Mean Cave,"[8]; maternal rabbit, GD 7, 10 mg/kg/day oral",0.365 ng/mL
same,Mean Cave,"[8]; maternal rabbit, GD 7, 30 mg/kg/day oral",3.28 ng/mL
same,Mean Cave,"[8]; maternal rabbit, GD 7, 60 mg/kg/day oral",21.8 ng/mL
same,Mean Cave,"[8]; maternal rabbit, GD 19, 10 mg/kg/day oral",0.754 ng/mL
same,plasma Cave:uncorrected JAK IC50 ratio,"[8]; maternal rabbit, GD 19, 30 mg/kg/day",1 ×
same,Mean Cave,"[8]; maternal rabbit, GD 19, 30 mg/kg/day oral",18.7 ng/mL
same,plasma Cave:uncorrected JAK IC50 ratio,"[8]; maternal rabbit, GD 19, 60 mg/kg/day",6 ×
same,Mean Cave,"[8]; maternal rabbit, GD 19, 60 mg/kg/day oral",76.7 ng/mL
same,plasma Cave:protein-corrected JAK IC50 ratios,[8]; [18],< 1 ×
same,time at supratherapeutic plasma levels,[8]; [18],6 to 9 h
same,nonclinical:clinical AUC ratio at the NOAEL,"[8]; rabbit EFD study, 60 mg/kg/day, vs human 300 mg QD",33 fold
same,"fetal plasma concentrations, all other samples","[8]; rabbit fetuses, undetectable, limit of quantitation",< 1 ng/mL
same,concentration at 3 h,"[8]; rabbit, fetal plasma, oral, 60 mg/kg/day",1.55 ng/mL
same,"human cellular JAK IC50 range, human plasma protein binding corrected",[9],0.08718 to 0.5501 µg/mL
same,fraction unbound,[10],0.146
same,nonclinical:clinical systemic exposure (AUC) ratio at the NOAEL dose,"[11]; rat and dog general toxicity studies, each study, vs human 300 mg QD",6- to 18 fold
same,fetal exposure,[11]; rat and rabbit EFD studies,negligible
same,maternal plasma Cave:JAK IC50 ratio,[11]; rat and rabbit EFD studies,2–6 ×
same,Cave:uncorrected IC50 ratio,"[11]; rat and rabbit EFD, highest dose tested",≥ 2 ×
same,"human cellular JAK IC50 range, uncorrected",[12],0.01273 to 0.08031 µg/mL
same,colon:plasma AUC ratio,[13],3883
same,dose up to which well tolerated,"[14]; phase 1b, ulcerative colitis patients",270 mg
same,dose up to which well tolerated,[14]; phase 1 single ascending dose,1000 mg
